One experiment relates to Streptococcus pyogenes. Description: In vitro antibacterial activity against gram positive Streptococcus pyogenes 930. In kind it is functional. The method in brief:
(§1)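 Agar dilution MIC determination following the National Committee for Clinical Laboratory Standards recommendations.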

Experiment [1] concerns Mus musculus. The experiment is described as follows: In vivo efficacy against Pseudomonas aeruginosa 5007 in mouse protection test […]. In kind it is functional. The method in brief:
(§2)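 Mouse protection model: mice infected intravenously with 100-fold LD50 of the organism. Compound given by subcutaneous injection or oral gavage at 1 and 5 h after infection, over a dose range. Deaths tracked for 7 days post-inoculation. ED50 is the dose giving 50% survival of treated mice over the trial.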

The next experiment deals with Burkholderia cepacia. The experiment is described as follows: In vitro antibacterial activity against gram negative Pseudomonas cepacia 2961. The class given is functional. The conditions noted are these: Burkholderia cepacia; read-out: MIC. Put shortly:
as §1

Experiment [2] concerns Staphylococcus aureus. Description: In vivo efficacy against Staphylococcus aureus NCTC 10649M in mouse protection test after p.o. administration. The class given is functional. The conditions noted are these: Staphylococcus aureus, po; read-out: ED50. The method in brief: as §2
The subject of experiment [3] is Escherichia coli. Description: In vitro antibacterial activity against gram negative Escherichia coli KNK 437. The class given is functional. The conditions noted are these: Escherichia coli; read-out: MIC. The method in brief: as §1
The test system of experiment [4] is Pseudomonas aeruginosa. Description: In vitro antibacterial activity against Gram-negative Pseudomonas aeruginosa 5007. In kind it is functional. The following applies: Pseudomonas aeruginosa; read-out: MIC. Put shortly:
as §1

Experiment [5] relates to Staphylococcus aureus. The experiment is described as follows: In vitro antibacterial activity against gram-positive Staphylococcus aureus NCTC 10649M. The class given is functional. The method in brief:
as §1

For experiment [6], the system named is Mus musculus. Description: IIn vivo efficacy against Escherichia coli JUHL in mouse protection test after administration by oral gavage. In kind it is functional. The method in brief:
as §2

In experiment [7] the test system is Staphylococcus aureus. The experiment is described as follows: In vivo efficacy against Staphylococcus aureus NCTC 10649M in mouse. In kind it is functional. The following applies: Staphylococcus aureus; read-out: ED50. Put shortly: as §2
Another experiment deals with Enterococcus faecium. The experiment is described as follows: In vitro antibacterial activity against gram-positive Enterococcus faecium ATCC 8043. The following applies: Enterococcus faecium, ATCC 8043; read-out: MIC. In kind it is functional. Put shortly:
as §1

Experiment [8] deals with Escherichia coli. Description: In vivo efficacy against Escherichia coli JUHL in mouse protection test after subcutaneous administration. The class given is functional. The conditions noted are these: Escherichia coli, sc; read-out: ED50. Put shortly: as §2
Experiment [9] has as its system Pseudomonas aeruginosa. The experiment is described as follows: In vivo efficacy against Pseudomonas aeruginosa 5007 in mouse protection test after subcutaneous administration. In kind it is functional. The conditions noted are these: Pseudomonas aeruginosa, sc; read-out: ED50. The method in brief: as §2
Experiment [10] has as its system Pseudomonas aeruginosa. The experiment is described as follows: In vitro antibacterial activity against gram negative P. aeruginosa DPHP 5263. The class given is functional. The following applies: Pseudomonas aeruginosa, DPHP 5263; read-out: MIC. Put shortly:
as §1

Experiment [11] deals with Staphylococcus aureus. Description: In vitro antibacterial activity against gram-positive Staphylococcus aureus 1775. In kind it is functional. The following applies: Staphylococcus aureus; read-out: MIC. Put shortly:
as §1

Experiment [12] has as its system Mus musculus. Description: In vivo efficacy against Staphylococcus aureus NCTC 10649M in mouse protection test.
In experiment [13] the test system is Escherichia coli. The experiment is described as follows: In vivo efficacy against Escherichia coli JUHL in mouse protection test after p.o. administration. In kind it is functional. The conditions noted are these: Escherichia coli, po; read-out: ED50. Put shortly:
as §2

Experiment [14] concerns Pseudomonas aeruginosa. The experiment is described as follows: Not Plasmodium species. In kind it is functional.
Another experiment has as its system Streptococcus pneumoniae. Description: In vivo efficacy against Streptococcus pneumoniae ATCC 6303 in mouse protection test after s.c. administration. In kind it is functional. The following applies: Streptococcus pneumoniae, sc; read-out: ED50. The method in brief: as §2
The test system of experiment [15] is Mus musculus. The experiment is described as follows: In vivo efficacy against Streptococcus pneumoniae ATCC 6303 in mouse protection test after administration by oral gavage. In kind it is functional. Put shortly:
as §2

Setting [16] is: Streptococcus pyogenes, read-out: MIC.
Where [17] appears, read: Staphylococcus aureus, NCTC 10649, read-out: MIC.

For seven compounds, MIC and ED50 results are on record in ChEMBL document CHEMBL1132437, “Synthesis and antimicrobial activity of 4H-4-oxoquinolizine derivatives: consequences of structural modification at the C-8 position” (1999).

The structures appear in SMILES notation. Converted amounts (≈) assume the structure as drawn. Some results are limits rather than exact numbers.

A word on the MIC: it is the smallest concentration in the dilution series that meets the test's criterion for growth inhibition. For orientation: ED50 means the midpoint of the dose-response relation.

Regarding `Cc1c(N2CC[C@@H]3NCCC[C@@H]32)c(F)cn2c(=O)c(C(=O)O)cc(C3CC3)c12`, the MIC with Streptococcus pyogenes (setting [16]) was 1.56 mg/L (≈ 4.05 µM); in the experiment with Burkholderia cepacia it was 25 mg/L (≈ 64.9 µM); in the experiment with Escherichia coli [3] it was 0.78 mg/L (≈ 2.02 µM); in the experiment with Pseudomonas aeruginosa [4] it was 3.1 mg/L (≈ 8.04 µM); in the experiment with Staphylococcus aureus [5] (setting [17]), 0.2 mg/L (≈ 0.519 µM); with Enterococcus faecium, 3.1 mg/L (≈ 8.04 µM). Further, the MIC is 100 mg/L (≈ 259 µM) with Pseudomonas aeruginosa [10] and 12.5 mg/L (≈ 32.4 µM) in the experiment on Staphylococcus aureus [11]. Moreover, the ED50 in the experiment with Mus musculus [1] was more than 50 mg/kg; in the experiment on Staphylococcus aureus [2] it was 23.9 mg/kg; with Mus musculus [6], more than 10 mg/kg; in the experiment on Staphylococcus aureus [7], 7 mg/kg; in the experiment with Escherichia coli [8], 4.4 mg/kg; with Pseudomonas aeruginosa [9] it was more than 32 mg/kg.
`Cc1c(N2CC[C@@H]3[C@H](N)[C@@H]3C2)c(F)cn2c(=O)c(C(=O)O)cc(C3CC3)c12`: the MIC in the experiment with Streptococcus pyogenes (setting [16]) stood at 0.05 mg/L (≈ 0.135 µM); in the experiment on Burkholderia cepacia, 3.1 mg/L (≈ 8.35 µM); with Escherichia coli [3] it was 0.2 mg/L (≈ 0.538 µM); with Pseudomonas aeruginosa [4], 0.39 mg/L (≈ 1.05 µM); with Staphylococcus aureus [5] (setting [17]), 0.02 mg/L (≈ 0.0538 µM); in the experiment on Enterococcus faecium, 0.05 mg/L (≈ 0.135 µM). Also, the figures for the MIC in the experiment on Pseudomonas aeruginosa [10] and with Staphylococcus aureus [11] were 6.2 mg/L (≈ 16.7 µM) and 1.56 mg/L (≈ 4.2 µM), respectively. Besides, the ED50 in the experiment on Mus musculus [12] worked out at 1.2 mg/kg; in the experiment with Staphylococcus aureus [2] it was 4.1 mg/kg; with Escherichia coli [13], 5 mg/kg; with Escherichia coli [8] it was 0.9 mg/kg.
With `Cc1c(N2CCC2)c(F)cn2c(=O)c(C(=O)O)cc(C3CC3)c12`, the MIC worked out at 0.78 mg/L (≈ 2.47 µM) in the experiment with Streptococcus pyogenes (setting [16]); 3.1 mg/L (≈ 9.8 µM) with Burkholderia cepacia; 3.1 mg/L (≈ 9.8 µM) with Pseudomonas aeruginosa [14]; 3.1 mg/L (≈ 9.8 µM) in the experiment on Escherichia coli [3]; 0.2 mg/L (≈ 0.632 µM) in the experiment with Staphylococcus aureus [5] (setting [17]); 0.78 mg/L (≈ 2.47 µM) in the experiment on Enterococcus faecium. Besides, the MIC was more than 10 mg/L in the experiment on Pseudomonas aeruginosa [10] and 3.1 mg/L (≈ 9.8 µM) in the experiment on Staphylococcus aureus [11].
`Cc1c(N2CCC[C@@H](NC3CC3)C2)c(F)cn2c(=O)c(C(=O)O)cc(C3CC3)c12`: the MIC in the experiment with Streptococcus pyogenes (setting [16]) is 0.02 mg/L (≈ 0.0501 µM); in the experiment on Burkholderia cepacia, 6.2 mg/L (≈ 15.5 µM); in the experiment with Escherichia coli [3] it was 0.1 mg/L (≈ 0.25 µM); with Pseudomonas aeruginosa [4], 0.78 mg/L (≈ 1.95 µM); in the experiment with Staphylococcus aureus [5] (setting [17]), 0.01 mg/L (≈ 0.025 µM); in the experiment on Enterococcus faecium, 0.05 mg/L (≈ 0.125 µM). In addition, the values for the MIC with Pseudomonas aeruginosa [10] and with Staphylococcus aureus [11] were 25 mg/L (≈ 62.6 µM) and 3.1 mg/L (≈ 7.76 µM), respectively. In addition, the ED50 in the experiment with Streptococcus pneumoniae is more than 16 mg/kg; in the experiment on Staphylococcus aureus [7] it was 1.8 mg/kg; in the experiment with Pseudomonas aeruginosa [9] it was more than 32 mg/kg.
`Cc1c(N2CC[C@H](NC3CC3)C2)c(F)cn2c(=O)c(C(=O)O)cc(C3CC3)c12`: the MIC with Streptococcus pyogenes (setting [16]) came out at 0.05 mg/L (≈ 0.13 µM); with Burkholderia cepacia, 0.39 mg/L (≈ 1.01 µM); with Escherichia coli [3], 0.2 mg/L (≈ 0.519 µM); with Pseudomonas aeruginosa [4] it was 0.39 mg/L (≈ 1.01 µM); in the experiment on Staphylococcus aureus [5] (setting [17]), 0.02 mg/L (≈ 0.0519 µM); in the experiment on Enterococcus faecium, 0.2 mg/L (≈ 0.519 µM). The MIC was 12.5 mg/L (≈ 32.4 µM) in the experiment with Pseudomonas aeruginosa [10] and 0.39 mg/L (≈ 1.01 µM) in the experiment on Staphylococcus aureus [11]. Also, the ED50 in the experiment on Streptococcus pneumoniae was more than 8 mg/kg; in the experiment with Mus musculus [1], more than 50 mg/kg; in the experiment with Mus musculus [15], 23.1 mg/kg; in the experiment with Staphylococcus aureus [2], 25 mg/kg; in the experiment on Escherichia coli [13] it was 16.5 mg/kg; with Staphylococcus aureus [7] it was 3.6 mg/kg. Moreover, the ED50 is 5 mg/kg with Escherichia coli [8] and more than 32 mg/kg with Pseudomonas aeruginosa [9].
Regarding `Cc1c(N2C[C@@H](N)[C@@H](C3CC3)C2)c(F)cn2c(=O)c(C(=O)O)cc(C3CC3)c12` (stereo in doubt; 3s), the MIC worked out at 0.1 mg/L (≈ 0.259 µM) in the experiment with Streptococcus pyogenes; 0.78 mg/L (≈ 2.02 µM) with Burkholderia cepacia; 0.2 mg/L (≈ 0.519 µM) with Escherichia coli [3]; 0.39 mg/L (≈ 1.01 µM) with Pseudomonas aeruginosa [4]; 0.02 mg/L (≈ 0.0519 µM) with Staphylococcus aureus [5]; 0.1 mg/L (≈ 0.259 µM) in the experiment on Enterococcus faecium. Moreover, the MIC with Pseudomonas aeruginosa [10] was found to be 12.5 mg/L (≈ 32.4 µM); with Staphylococcus aureus [11], 0.39 mg/L (≈ 1.01 µM). For the same compound, the ED50 worked out at 3.4 mg/kg in the experiment with Staphylococcus aureus [2], 6.6 mg/kg in the experiment with Escherichia coli [13], 1.5 mg/kg in the experiment with Staphylococcus aureus [7] and 3.7 mg/kg in the experiment with Escherichia coli [8].
Regarding `Cc1c(N2CCCC2)c(F)cn2c(=O)c(C(=O)O)cc(C3CC3)c12`, the MIC is 0.2 mg/L (≈ 0.605 µM) in the experiment on Streptococcus pyogenes (setting [16]); 0.78 mg/L (≈ 2.36 µM) with Burkholderia cepacia; 0.78 mg/L (≈ 2.36 µM) with Pseudomonas aeruginosa [14]; 0.39 mg/L (≈ 1.18 µM) in the experiment on Escherichia coli [3]; 0.02 mg/L (≈ 0.0605 µM) with Staphylococcus aureus [5] (setting [17]); 0.2 mg/L (≈ 0.605 µM) in the experiment on Enterococcus faecium. The MIC in the experiment with Pseudomonas aeruginosa [10] is more than 100 mg/L; in the experiment on Staphylococcus aureus [11] it was 0.78 mg/L (≈ 2.36 µM). The values for the ED50 in the experiment on Staphylococcus aureus [7] and in the experiment on Escherichia coli [8] were more than 12 mg/kg and more than 50 mg/kg, respectively.
